According to paper PMC6013806 (Chemical Science, 2016):
Each block holds one molecule with its values, some of them ahead of it.

What was measured:
[1] = biological target: Relaxin Family Peptide Receptor 1 (RXFP1), human, stably expressed in HEK-293T cells (human) (UniProt Q9HBX9); assay: competition binding with Eu3+-labelled H2 relaxin on whole cells
[2] = tested on: MMP-2 in rat renal myofibroblasts; assay: MMP-2 levels by gelatin zymography, rat renal myofibroblasts; assay type: cell-based
In short: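 Rat renal myofibroblasts were isolated from injured kidneys 3 days after unilateral ureteric obstruction. They were exposed to test compound at 16.8 nM (≃100 ng mL−1) for 72 h, with or without an RXFP1 antagonist (relaxin B-chain Arg13/Arg17→Lys); H2 relaxin was run at equivalent concentration. MMP-2 in media diluted 1:5–1:10 was read by gelatin zymography and densitometry. Three experiments were run in duplicate.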

human RXFP1 [3] = biological target: T1, human RXFP1 (Homo sapiens, UniProt Q9HBX9); assay: cAMP reporter gene assay, HEK-293T cells expressing human RXFP1; assay type: cell-based; conditions: HEK-293T cells stably expressing RXFP1
T1 sequence (Q9HBX9 1-757): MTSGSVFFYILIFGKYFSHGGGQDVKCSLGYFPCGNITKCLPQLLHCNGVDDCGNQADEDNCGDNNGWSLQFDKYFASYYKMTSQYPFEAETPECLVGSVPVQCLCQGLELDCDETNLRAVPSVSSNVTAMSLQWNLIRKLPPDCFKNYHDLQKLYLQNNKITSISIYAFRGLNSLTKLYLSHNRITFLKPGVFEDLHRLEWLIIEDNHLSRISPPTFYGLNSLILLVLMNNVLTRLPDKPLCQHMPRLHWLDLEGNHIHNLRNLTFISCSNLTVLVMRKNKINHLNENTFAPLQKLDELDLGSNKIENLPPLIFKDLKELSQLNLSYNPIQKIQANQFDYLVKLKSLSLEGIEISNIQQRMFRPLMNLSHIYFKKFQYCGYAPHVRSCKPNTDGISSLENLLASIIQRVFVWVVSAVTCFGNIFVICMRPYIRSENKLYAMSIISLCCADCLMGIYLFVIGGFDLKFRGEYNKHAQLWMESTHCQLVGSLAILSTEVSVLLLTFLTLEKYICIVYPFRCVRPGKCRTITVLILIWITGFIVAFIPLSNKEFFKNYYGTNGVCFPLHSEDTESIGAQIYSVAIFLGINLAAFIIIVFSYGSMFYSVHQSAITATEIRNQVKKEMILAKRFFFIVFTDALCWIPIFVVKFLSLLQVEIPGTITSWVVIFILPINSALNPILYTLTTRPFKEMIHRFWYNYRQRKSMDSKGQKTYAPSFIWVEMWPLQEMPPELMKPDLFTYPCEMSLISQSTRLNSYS
In short: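 HEK-293T cells expressing human RXFP1 were co-transfected with a pCRE β-galactosidase cAMP reporter plasmid and plated. After 24 h they were incubated with increasing concentrations of test peptide in parallel with H2 relaxin. Points were run in triplicate, with ≥3 independent experiments; pEC50 values were derived.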

human RXFP1 [4] = biological target: T1, human RXFP1; assay: Competition binding with europium-labelled H2 relaxin in HEK-RXFP1 cells; conditions: HEK-293T cells stably expressing RXFP1; compared with B7-33
In short: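 Whole-cell competition binding on HEK-293T cells stably transfected with RXFP1. Cells were grown in RPMI 1640 with 10% FCS, penicillin, streptomycin and 2 mM L-glutamine, then plated on poly-L-lysine-coated wells. Eu3+-labelled H2 relaxin was competed by increasing concentrations of unlabelled test peptide. % specific binding was measured in triplicate wells, repeated ≥3 times; one-site fit gave pIC50.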

[5] = cited from earlier work
[6] = cited from earlier work; remark: listed apart in the source

Molecule: Human gene-2 relaxin (ligand)
pKi [1]: 8.96

Molecule: Cc1cc(Cn2cnc3c2C[C@@H](C(=O)O)N(C(=O)C(c2ccccc2)c2ccccc2)C3)ccc1N(C)C [PD123319]
effect of antagonist alone on basal MMP-2 expression ([2]; antagonist alone): neither the RXFP1 nor AT2 receptor antagonists alone affected basal MMP-2 expression
effect of antagonist on MMP-promoting effects of B7-33 ([2]; rat renal myofibroblasts treated with B7-33): completely blocked

Molecule: B1-29: native H2 relaxin B-chain with 29 residues
solubility in water [5]: insoluble in water
functional activity [6]: functionally inactive

The remaining lines, values ahead:

cAMP activity at HEK-RXFP1 (in words) (human RXFP1 [3]): no change
binding affinity at HEK-RXFP1 (in words) (human RXFP1 [4]): no change
Molecule: AcB7-33: Acetylated B7-33 (Ac-VIKLCGRELVRAQIAICGMSTWSKRSL-NH2; cysteine pairing not given here; UniProt P04090 31-57, looked up, fragment)

pKi [1]: 5.54
Molecule: B7-33 (H2 relaxin B-chain-only analogue) (peptide)
